# Reference: ChEMBL document CHEMBL3399918, “In vitro radical scavenging and cytotoxic activities of novel hybrid selenocarbamates” (Bioorg Med Chem, 2015)
# Activity calls are given as the source filed them. The calls are words filed in the database; no cut-off is given here.
# Assays:
# [1] = Cytotoxicity against human HTB-54 cells after 72 hrs by MTT assay; type: functional; conditions: HTB-54, 72 h; for CC50: read-out: LC50 (the source's name)
# Method in brief: (§1)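 CCRF-CEM, HT-29, PC-3 and HTB-54 cells grown in RPMI 1640 with 10% foetal calf serum, 2 mM L-glutamine, penicillin/streptomycin, 10 mM HEPES (pH 7.4). Five concentrations, 0.01–100 μM, 72 h at 37 °C, 5% CO2; MTT read-out. GI50, TGI and LC50 versus untreated controls; at least 3 independent experiments in quadruplicate.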
# [2] = Antioxidant activity assessed as ABTS radical scavenging activity at 0.1 mg/ml after 6 mins; type: physicochemical; conditions: 0.1 h
# Method in brief: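 Diluted with 50% ethanol to A741 0.700 ± 0.02. A741 decrease read after 6 min against a 50% ethanol blank. % scavenged relative to a vehicle-plus-radical control. Quadruplicate.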
# [3] = Antioxidant activity assessed as DPPH radical scavenging activity at 0.5 mg/ml after 180 mins; type: physicochemical; conditions: 3 h
# Method in brief: (§2)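 Compounds in absolute ethanol, serially diluted from 1 mg/mL, mixed 1:1 with […] in ethanol. Final range 0.016–0.5 mg/mL, 6 concentrations. Incubated at 37 °C in the dark, with decolourisation followed at 517 nm at several time intervals. % scavenged = (A vehicle control − A sample)/A control × 100. Quadruplicate; mean ± SD.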
# [4] = Glutathione peroxidase-like activity assessed as reduction in H2O2 reduction by tiophenol based UV absorption spectrometry
# Method in brief: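 Iwaoka–Tomoda thiophenol method. Compound in ethanol at 0.1 mg/mL, mixed in equal volumes with 2 mM PhSH in ethanol and 5 mM H2O2 in ethanol (stock concentrations). Data collected every 5 s. Negative control contained compound, vehicle and PhSH without H2O2. Triplicate; mean ± SD.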
# [5] = Cytotoxicity against human BEAS2B cells after 72 hrs by MTT assay; type: cell-based, BEAS-2B; conditions: for GI50 at 72 h: BEAS2B cells; for LC50 / TGI: beas-2b, 72 h
# Method in brief: (§3)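 Non-malignant lines: 184B5 (normal breast) in Hams F-12/DMEM (50:50) with published supplements; BEAS-2B (bronchial epithelium) in Hams F-12/DMEM (50:50) with 10% foetal calf serum, 2 mM L-glutamine, penicillin/streptomycin. Compounds at five concentrations, 0.01–100 μM, 72 h, 37 °C, 5% CO2; MTT read-out. GI50, TGI, LC50 relative to untreated controls; ≥3 independent experiments in quadruplicate.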
# MCF7 = test: Cytotoxicity against human MCF7 cells after 72 hrs by MTT assay; type: functional; conditions: MCF7, 72 h; for CC50: read-out: LC50 (the source's name)
# Method in brief: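 MCF-7 cells grown in EMEM with 10% foetal calf serum, 2 mM L-glutamine, 100 units/mL penicillin, 100 µg/mL streptomycin. Exposed to five concentrations between 0.01 and 100 μM for 72 h, 37 °C, humidified 5% CO2; MTT read-out. GI50, TGI, LC50 relative to untreated controls; ≥3 independent experiments in quadruplicate.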
# CCRF-CEM = test: Cytotoxicity against human CCRF-CEM cells after 72 hrs by MTT assay; type: functional; method in brief: as §1
# HT-29 = test: Cytotoxicity against human HT-29 cells after 72 hrs by MTT assay; type: functional; conditions: HT-29, 72 h; method in brief: as §1
# [6] = Cytotoxicity against human 184B5 cells after 72 hrs by MTT assay; type: cell-based; conditions: for GI50 at 72 h: 184B5 cells; for LC50 / TGI: 184b5, 72 h; method in brief: as §3
# [7] = Cytotoxicity against human PC3 cells after 72 hrs by MTT assay; type: functional; conditions: PC-3, 72 h; method in brief: as §1
# [8] = Antioxidant activity assessed as ABTS radical scavenging activity by measuring Trolox equivalent antioxidant capacity after 6 mins; type: physicochemical; conditions: 0.1 h
# Method in brief: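 ABTS dissolved in deionized water at 1 mg/mL, oxidised to radical cation with potassium persulfate (2.45 mM final), kept overnight at room temperature in dark, then diluted with 50% ethanol to A741 = 0.700 ± 0.02. Compound (1 mg/mL ethanol stock) added 1:10 (0.1 mg/mL); A741 decrease read after 6 min against 50% ethanol blank. Trolox positive control; quadruplicate; TEAC from calibration curve.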
# [9] = Glutathione peroxidase-like activity assessed as reduction in H2O2 reduction at 0.033 mg/ml by tiophenol based UV absorption spectrometry
# Method in brief: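 Iwaoka–Tomoda method: compound in ethanol (0.1 mg/mL stock) mixed in equal volumes with 2 mM PhSH and 5 mM H2O2 (both ethanol stocks), thiophenol-driven catalytic H2O2 reduction. Data collected every 5 s. Negative control without H2O2 (compound, vehicle, PhSH). Triplicate.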
# [10] = Antioxidant activity assessed as DPPH radical scavenging activity at 0.25 mg/ml; type: physicochemical; conditions: TDE = time-dependent effect; method in brief: as §2
SMILES,GI50 [1] [µM],TGI [1] [µM],CC50 [1] [µM],inhibition (INH) [2] [%],inhibition (INH) [3] [%],GI50 at 72 h [5] [µM],LC50 [5] [µM],TGI [5] [µM],GI50 (MCF7) [µM],TGI (MCF7) [µM],CC50 (MCF7) [µM],GI50 (CCRF-CEM) [µM],LC50 (CCRF-CEM) [µM],TGI (CCRF-CEM) [µM],GI50 (HT-29) [µM],LC50 (HT-29) [µM],TGI (HT-29) [µM],GI50 at 72 h [6] [µM],LC50 [6] [µM],TGI [6] [µM],also measured
COc1ccc(OC(=O)Nc2ccc([Se][Se]c3ccc(NC(=O)Oc4ccc(OC)cc4)cc3)cc2)cc1,18,46.3,74.5,> 25,> 50,0.6,62.3,19.9,9.7,42.8,76.8,5.3,63.1,25.8,13,79.2,46.1,3.4,43.5,8.1,Activity [4]: inactive; GI50 [7]: 4.4 µM; LC50 (concentration causing 50% net cell kill) [7]: 64.6 µM; TGI [7]: 28.2 µM
CCCCOC(=O)Nc1ccc([Se]C#N)cc1,17.2,43.4,69.5,12.6,6.6,5,54.5,12.2,6.6,20.2,59.7,6.5,63.5,27.9,8.1,63.7,31.3,5.3,56.8,14.5,Activity [8]: 6.77 µg/µL; GI50 [7]: 12.4 µM; LC50 (concentration causing 50% net cell kill) [7]: 69.3 µM; TGI [7]: 40.8 µM
CCCOC(=O)Nc1ccc([Se][Se]c2ccc(NC(=O)OCCC)cc2)cc1,48.5,68.4,88.3,22.5,52.4,14.4,72.2,43.3,31.7,55.8,80,4.3,49.1,8.8,18.3,76.1,47.2,7.2,62,24.5,Activity [8]: 14.5 µg/µL; GI50 [7]: 18.4 µM; LC50 (concentration causing 50% net cell kill) [7]: 71.5 µM; TGI [7]: 45 µM
CCOC(=O)Nc1ccc([Se][Se]c2ccc(NC(=O)OCC)cc2)cc1,31.2,56.6,82,21.3,37,16.1,71.9,44,9.9,39,68.3,24.6,74.3,49.5,26,76.1,51.1,5.7,58.7,16.7,Activity [8]: 13.6 µg/µL; GI50 [7]: 28.8 µM; LC50 (concentration causing 50% net cell kill) [7]: 75.7 µM; TGI [7]: 52.2 µM
CCCCOC(=O)Nc1ccc([Se][Se]c2ccc(NC(=O)OCCCC)cc2)cc1,35.2,57.3,79.4,7.3,36.1,24.2,75,49.6,17.3,46.3,75.2,16.7,72.3,44.5,27.6,82.4,55,7.2,63.1,26,Activity [8]: 2.67 µg/µL; GI50 [7]: 28.6 µM; LC50 (concentration causing 50% net cell kill) [7]: 76.4 µM; TGI [7]: 52.5 µM
CCOC(=O)Nc1ccc([Se]C#N)cc1,24.9,49.3,72.7,26.3,37,21.7,72.2,46.9,8.9,36.7,67.8,9.8,68.8,39.1,9.3,66.6,38,5.5,59,18.6,Activity [8]: 17.4 µg/µL; Activity [9]: Active; GI50 [7]: 9.9 µM; LC50 (concentration causing 50% net cell kill) [7]: 68.4 µM; TGI [7]: 39.2 µM
C=CCOC(=O)Nc1ccc([Se][Se]c2ccc(NC(=O)OCC=C)cc2)cc1,29.8,56.6,83.3,10.9,30,14.3,71.4,42.9,20.8,47.2,73.6,4.6,46.9,8.7,25.9,79.5,52.7,6.4,60.4,21.5,Activity [8]: 5.5 µg/µL; GI50 [7]: 25 µM; LC50 (concentration causing 50% net cell kill) [7]: 74.7 µM; TGI [7]: 49.9 µM
N#C[Se]c1ccc(NC(=O)Oc2ccccc2)cc1,26.2,50.2,74.4,> 25,19.3,8.9,69.3,38.2,4,35.9,67.8,22.9,73.2,48,11.7,71.7,41.7,0.4,61.2,22.7,Activity [8]: 29 µg/µL; GI50 [7]: 9.1 µM; LC50 (concentration causing 50% net cell kill) [7]: 68 µM; TGI [7]: 37.5 µM
CC(C)COC(=O)Nc1ccc([Se][Se]c2ccc(NC(=O)OCC(C)C)cc2)cc1,29,52.9,76.9,29.6,66.5,13.1,72.4,42.7,19,49.7,80.5,9.8,70.2,39.8,19.9,77.4,48.6,5.5,56.6,10.5,Activity [8]: 20 µg/µL; Activity [4]: inactive; inhibition (INH) [10]: tde; GI50 [7]: 24.2 µM; LC50 (concentration causing 50% net cell kill) [7]: 73.7 µM; TGI [7]: 48.9 µM
